# PubChem BioAssay
# Activity calls are given as the source filed them.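 Rule for the calls, unless noted: active = a full or partial loss of lipid-probe fluorescence in the fish gall bladder, intestine or both, judged by eye; inactive = no fluorescence loss, or compound toxic to the fish.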
# Experiments:
# [1] = inhibitors of TNFa-induced NFkB p65 translocation, primary screen, imaging, HUVEC, MLSMR starter and 10KST1 sets (AID 438;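 active = inhibition above 20% together with a positive visual image hit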;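 note: compound added about 3h40 before a 20 min TNFalpha stimulation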;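 for inhibition: signal is the nuclear over cytoplasmic p65 intensity ratio per well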); conditions: HUVEC TNFa-induced p65 nuclear translocation; cell count: measured here: nuclei count (cytotoxicity indicator), at 2.08 µM; inhibition: at 2 µM, stronger effect = higher value, 0% TNFa-plus-vehicle, 100% no-TNFa wells
# [2] = inhibitors of E-selectin induction by TNFa, primary screen, imaging, HUVEC, immunofluorescence, MLSMR starter and 10KST1 sets (AID 487;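 active = visually confirmed hit in the image check and inhibition above 20%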;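 for inhibition: signal is fraction of cell area covered by stained E-selectin grains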;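 for nuclei count: 100% = median nuclei count of all wells on the same plate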); conditions: HUVEC TNFalpha-induced E-selectin immunofluorescence imaging, at 2 µM; inhibition: stronger effect = higher value; nuclei count: measured here: cell number, toxicity
# [3] = DUSP6 inhibitors restoring Erk phosphorylation by chemical complementation, primary imaging in DUSP6-transfected HeLa (AID 609;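 active = compounds giving at least 50% inhibition in the cell-based MKP-3 phosphatase rescue imaging test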;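 for inhibition: phospho-Erk level distribution per well compared with pooled transfected vehicle control wells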); conditions: HeLa MKP-3 transfected, phospho-Erk imaging KS statistic, at 10 µM, cells stimulated with TPA for 15 min
# [4] = target: Dual specificity protein phosphatase 6 (Homo sapiens) (UniProt Q16828); experiment: as above; conditions: HeLa MKP-3 transfected, phospho-Erk imaging KS statistic; at 10 µM; stronger effect = higher value; cells stimulated with TPA for 15 min
# Sequence of Dual specificity protein phosphatase 6 (Homo sapiens) (Q16828 whole entry, looked up): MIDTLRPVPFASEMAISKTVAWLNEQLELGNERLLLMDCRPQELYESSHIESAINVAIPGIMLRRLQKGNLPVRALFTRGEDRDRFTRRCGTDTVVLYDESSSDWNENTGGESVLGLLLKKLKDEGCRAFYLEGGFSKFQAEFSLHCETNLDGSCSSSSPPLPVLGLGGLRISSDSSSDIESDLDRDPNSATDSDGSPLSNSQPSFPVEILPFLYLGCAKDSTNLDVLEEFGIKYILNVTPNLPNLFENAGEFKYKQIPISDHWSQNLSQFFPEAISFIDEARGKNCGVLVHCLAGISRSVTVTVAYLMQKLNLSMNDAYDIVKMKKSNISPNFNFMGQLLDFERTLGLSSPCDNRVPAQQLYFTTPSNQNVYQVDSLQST
# [5] = target: Voltage-gated potassium channel subunit beta-2 (Rattus norvegicus) (UniProt P62483); experiment: KvBeta enzyme negative modulators, primary screen, biochemical, NADPH fluorescence (AID 622;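 active = fluorescence slope higher than the sample average by over 3 SD, cut at about -0.22 in these data, passing the limit was not always enough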;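 note: slope of raw intensity against log time taken from 70 to 1610 s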); conditions: recombinant KvBeta, 4-cyanobenzaldehyde reduction, at 10 µM, stronger effect = higher value
# Sequence of Voltage-gated potassium channel subunit beta-2 (Rattus norvegicus) (P62483 whole entry, looked up): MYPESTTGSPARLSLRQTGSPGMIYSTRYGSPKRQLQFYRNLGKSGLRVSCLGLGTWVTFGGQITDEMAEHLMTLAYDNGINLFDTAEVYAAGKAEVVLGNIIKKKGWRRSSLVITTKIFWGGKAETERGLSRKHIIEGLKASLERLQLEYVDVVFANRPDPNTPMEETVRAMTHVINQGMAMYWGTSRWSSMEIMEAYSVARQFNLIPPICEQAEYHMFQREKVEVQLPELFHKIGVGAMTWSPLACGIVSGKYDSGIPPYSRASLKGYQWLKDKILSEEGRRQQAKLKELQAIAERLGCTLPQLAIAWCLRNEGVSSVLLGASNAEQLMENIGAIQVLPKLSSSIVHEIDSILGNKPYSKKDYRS
# [6] = target: Voltage-gated potassium channel subunit beta-2 (Rattus norvegicus) (UniProt P62483); experiment: KvBeta positive modulators, primary screen, biochemical, NADPH fluorescence (AID 623;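 active = NADPH fluorescence slope more negative than the mean of all samples by about 3 SD, 99.7% confidence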;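 note: fluorescence intensity change per second fitted from 20 to 320 s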); conditions: Recombinant KvBeta, NADPH fluorescence decrease slope, 10 min; at 10 µM; stronger effect = lower value
# [7] = target: Muscarinic acetylcholine receptor M4 (Homo sapiens) (UniProt P08173); experiment: compounds altering M4/GIRK thallium flux, either direction, primary screen, M4 allosteric agonist project, cell-based, HEK293 M4/GIRK, BTC-AM (AID 625;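 active = fluorescence slope after compound addition differing from the mean of all tested samples at 99.7% confidence, mostly higher but some lower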;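 note: thallium influx through GIRK channels coupled to M4 in HEK293 cells with BTC-AM dye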); conditions: at 10 µM, actives lie on both sides
# Sequence of Muscarinic acetylcholine receptor M4 (Homo sapiens) (P08173 whole entry, looked up): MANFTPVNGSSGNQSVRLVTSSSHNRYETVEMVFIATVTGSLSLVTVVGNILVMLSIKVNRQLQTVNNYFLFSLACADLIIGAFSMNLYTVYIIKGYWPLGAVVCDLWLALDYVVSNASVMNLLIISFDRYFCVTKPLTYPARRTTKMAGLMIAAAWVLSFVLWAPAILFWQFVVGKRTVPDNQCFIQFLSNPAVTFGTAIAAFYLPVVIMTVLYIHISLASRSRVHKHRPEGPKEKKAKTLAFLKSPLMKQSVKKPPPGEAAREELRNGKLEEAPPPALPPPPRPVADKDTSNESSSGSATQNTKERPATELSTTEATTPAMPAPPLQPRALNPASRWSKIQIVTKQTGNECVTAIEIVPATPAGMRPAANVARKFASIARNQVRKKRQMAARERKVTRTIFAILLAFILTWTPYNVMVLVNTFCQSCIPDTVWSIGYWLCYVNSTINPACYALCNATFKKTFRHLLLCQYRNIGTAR
# Procedure, shortened: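 assay system = HEK293 cells with M4 receptor and GIRK channels | medium = pH 7.3 thallium assay buffer | doses = 10 µM final, single point | timing = cells overnight at 37 °C, BTC-AM loading 1 h, reads 2 min total | signal = BTC-AM fluorescence, 1 Hz kinetic reads | read-out = post-addition slope, 15–24 s, of baseline-normalized fluorescence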
# [8] = inhibitors of larval lipid processing in zebrafish, primary screen, whole organism, PED6 fluorescence, gall bladder and intestine (AID 686); conditions: Zebrafish larvae PED6 lipid processing, fluorescence scoring; screened at 20 µM (by protocol);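 note: larvae 5 to 7 days old with five fish per well; signal comes from phospholipase A2 cleavage of quenched PED6 carried via bile; overnight exposure to compound and PED6 before scoring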
# Procedure, shortened: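 Also added: quenched phospholipase substrate PED6, 100 nM final, ingested by larvae; System: zebrafish larvae, 5-7 d; Quantity: 5 larvae per well; Compound: 20 µM single dose; Schedule: overnight compound and PED6 incubation; Read-out: visual per-well fluorescence inhibition score; Measured by: By-eye fluorescence microscopy; Medium: E3.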
# [9] = inhibitors of Chlamydomonas gravitaxis, primary screen, whole organism, Chlamydomonas reinhardtii, WT vs cilia-less mutant, absorbance, 96-well (AID 463189;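 active = inhibition at or above 50% relative to wild type and mutant plate controls; inactive = inhibition below 50%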;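 note: 0% = wild type cc124 cells in DMSO and 100% = ciliumless bld1 mutant cells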); conditions: OD600 absorbance, 2 days, at 10 µM, stronger effect = higher value
# [10] = measured here: cell density z-score
# [11] = measured here: nuclear c-Myc green intensity z-score
# [12] = measured here: nuclear pErk red intensity z-score, stronger effect = higher value
SMILES,cell count [1],inhibition [1],inhibition [2],nuclei count [2],"z-score [3, 10]","z-score [3, 11]","z-score [3, 12]",inhibition [4],fluorescence slope [5],NADPH fluorescence slope [6],fluorescence slope [7],outcome [8],inhibition [9]
CCN(CC)c1nc(N2CCOCC2)c(C#N)c2c1CN(C)CC2,580,-9.1% (inactive),-116% (inactive),152%,1.03,-1.51,0.0125,7.21% (inactive),-0.43 (inactive),-0.000217 (inactive),0.00408 (inactive),inactive,43.3% (inactive)
C[n+]1cccc(CNC(=O)/C=N/O)c1,621,-2.4% (inactive),-126% (inactive),158%,-2.05,3.02,0.751,6.04% (inactive),-0.47 (inactive),-3e-05 (inactive),0.00464 (inactive),inactive,-6.73% (inactive)
Cn1c(N)c(C#N)c(C#N)c1-c1ccccc1,625,-10.7% (inactive),-93.2% (inactive),183%,-0.336,-0.891,0.762,-2.59% (inactive),-0.339 (inactive),-1.8e-05 (inactive),0.00399 (inactive),inactive,31.5% (inactive)
CCOC(=O)CSc1nc(-c2ccc3c(c2)OCO3)ccc1C#N,676,4.9% (inactive),5.4% (inactive),120%,-0.127,-1.03,0.898,-2.91% (inactive),-0.199 (inactive),-8.6e-07 (inactive),0.00583 (inactive),inactive,-3.42% (inactive)
COc1ccc(-n2ncc3c(N4CCC(C(N)=O)CC4)ncnc32)cc1,602,-18.6% (inactive),-114% (inactive),159%,0.0865,1.24,-0.312,13.4% (inactive),-0.385 (inactive),-6.8e-05 (inactive),0.00675 (inactive),inactive,-0.327% (inactive)
COc1ccc(Nc2cc(C)nc(-n3nc(C)cc3C)n2)cc1,454,12% (inactive),-182% (inactive),127%,-0.499,-0.357,-1.13,-3.95% (inactive),-0.427 (inactive),-2.8e-05 (inactive),0.00507 (inactive),inactive,45% (inactive)
CCOC(=O)CSc1nnc2n(Cc3ccccc3)c(=O)c3c4c(sc3n12)CCC4,364,0.8% (inactive),49.8% (inactive),168%,-0.465,-0.253,1.89,13.4% (inactive),-0.428 (inactive),-0.000132 (inactive),0.00471 (inactive),active; weak signal in gallbladder and intestine,0.799% (inactive)
O=S(=O)(/C=C/c1ccccc1)Nc1ccc2c(c1)OCO2,371,-6.3% (inactive),-96.3% (inactive),154%,0.539,-2,0.714,-2.59% (inactive),-0.476 (inactive),-9.8e-05 (inactive),0.00384 (inactive),inactive,4.72% (inactive)
O=C(NCc1ccccc1)/C(=N\O)c1ccccc1,517,-5.4% (inactive),3.5% (inactive),157%,0.588,0.215,0.627,-1.98% (inactive),-0.382 (inactive),-1.6e-05 (inactive),0.00503 (inactive),inactive,-1.95% (inactive)
CC1(C)Cc2c(sc3ncn4nc(-c5ccco5)nc4c23)CO1,629,6.6% (inactive),-31.6% (inactive),112%,-0.299,0.915,-1.17,-7.67% (inactive),-0.432 (inactive),-4.1e-05 (inactive),0.00512 (inactive),inactive,16.9% (inactive)
COc1ccc2nc(SCC(=O)O)nc(C)c2c1,472,-2.5% (inactive),-119% (inactive),167%,-1.34,-1.35,0.21,-2.29% (inactive),-0.447 (inactive),-4.9e-05 (inactive),0.00491 (inactive),inactive,25.2% (inactive)
COc1ccc(C(=O)c2oc3nc(C)cc(C)c3c2N)cc1,400,3.1% (inactive),7.4% (inactive),117%,1.15,-1.17,-0.769,19.4% (inactive),-0.379 (inactive),-2e-05 (inactive),0.00438 (inactive),inactive,23.4% (inactive)
CCO/C(C)=N/n1c2nc3ccccc3nc2c2c(=O)n(Cc3ccccc3Cl)c(C)nc21,649,-3.5% (inactive),-201% (inactive),159%,-0.0584,-0.543,-0.0329,9.37% (inactive),-0.455 (inactive),-3.5e-05 (inactive),0.00359 (inactive),inactive,12.7% (inactive)
